The subject of data set [1] is patients with right colon cancer. Put plainly: ICG fluorescence lymphography in robotic right hemicolectomy. The format is in vivo, human. As to conditions: 9 patients. The gist of the method: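 Right colon cancer patients had robotic right hemicolectomy with complete mesocolic excision, in two arms of 9. One arm received intraoperative submucosal ICG injection, and fluorescence guided the lymphadenectomy. The comparison arm had standard technique without ICG. ICG-related complications were recorded, with histological nodal staging afterwards.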

Data set [2] concerns patients scheduled for laparoscopic cholecystectomy. Put plainly: Near-infrared fluorescence cholangiography at a very low dose of ICG. It is filed as in vivo, human. The note with it: n = 44. Summed up: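 Prospective study of patients scheduled for laparoscopic cholecystectomy. Each received 0.25 mg ICG intravenously after anaesthetic induction, then NIR fluorescence cholangiography in endoscope overlay mode. Visualisation of the cystic duct, common bile duct and their junction was recorded before and after Calot's triangle dissection. Also recorded: hepatic hyperluminescence, adverse reactions and surgeon satisfaction on a visual analogue scale.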

Data set [3] concerns patients with symptomatic cholelithiasis or acute cholecystitis. Briefly: Direct gallbladder ICG injection during laparoscopic cholecystectomy. The format is in vivo, human. As to conditions: 29 patients. The gist of the method: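 Prospective series of laparoscopic cholecystectomies. ICG was diluted in 10 cc sterile water and injected percutaneously into the gallbladder through a 22G fine needle under direct laparoscopic vision; 2–4 cc was given. Cystic, common bile and common hepatic ducts were recorded as identified or not, first after injection before dissection, then after dissection began.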

Data set [4] has as its system patients with colorectal cancer. It is filed as in vivo, human. Summed up:
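Prospective observational study of consecutive patients from 4/2019 undergoing robotic colorectal cancer surgery. The day before surgery, endoscopy delivered 3 mg ICG in 6 ml saline into the peritumoral submucosa as four 1.5 ml injections at the cardinal points. Fluorescence guided any extension of standard lymphadenectomy. Fluorescent extraregional nodes were counted per patient and by resection type.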

A further data set has as its system adrenal vein. Put plainly: Intraoperative ICG angiography in laparoscopic adrenal resection. The format is in vivo, patients.
Data set [5] deals with small bowel of large white pigs. The format is in vivo, pig. As to conditions: five pigs, baseline 0.74.
Data set [6] relates to patients undergoing LRYGB. Briefly: RCT of intraperitoneal local anesthetic in LRYGB with ERABS protocol. The format is in vivo, human. As to conditions: intraperitoneal ropivacaine 0.2% 100 mL; both groups. Summed up: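 Prospective double-blind randomised controlled pilot trial with an a-priori protocol: 120 laparoscopic Roux-en-Y gastric bypass patients under an established ERABS protocol. Patients were randomised to intraperitoneal ropivacaine 0.2% 100 mL or normal saline 100 mL. Adverse events were recorded in both arms.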

The mark [7] stands for this setting: 0.25 mg ICG i.v. after anaesthetic induction.
Setting [8] is: after ICG injection and before starting the dissection.

SMILES strings stand for the structures. Like-named read-outs stand apart in the source and are kept apart here.

For `CC1(C)C(/C=C/C=C/C=C/C=C2\N(CCCCS(=O)(=O)O)c3ccc4ccccc4c3C2(C)C)=[N+](CCCCS(=O)(=O)[O-])c2ccc3ccccc3c21` [ICG, indocyanine green], the ICG-related complications entry in data set [1] was “none”. Besides, in data set [2] (setting [7]), the “CBD identified by ICG NIRF-C” value turned out to be 100%, the “CD identified by ICG NIRF-C” value is given as 71% and the “CDBDJ identified by ICG NIRF-C” value was 84%. In data set [2] (0.25 mg ICG i.v.), the “bile duct injuries or allergic reactions to ICG” value is on record as “no bile duct injuries (BDIs) or allergic reactions to ICG” and the “surgeries with surgeon satisfaction of 4/5 or 5/5 (VAS)” value is ~90%. Besides, in data set [3] (setting [8]), the “cases with common bile duct identified” value was found to be 18 cases and the “cases with common hepatic duct identified” value was determined as 9 cases. Further, in data set [3] (after starting the dissection), the “cases with common bile duct identified” value was found to be 27 cases, the “cases with common hepatic duct identified” value was determined as 14 cases and the “cases with cystic duct identified” value is “all cases”. Further, the “patients with ICG-fluorescent lymphnodes observed” value in data set [4] (3 mg ICG in 6 ml saline, peritumoral submucosal, day before surgery, 86/88) is recorded as 97,7%. Besides, in data set [4] (34 of 88 patients), the “patients with fluorescent extraregional lymph nodes” value is 38,6%. Further, the ICG-injection related complication entry in data set [4] (88 patients) was “No ICG-injection related complication occurred”. In addition, the “patients with fluorescent extraregional lymph nodes” value in data set [4] (anterior rectal resections) is given as 21/33. Moreover, the “patients with fluorescent extraregional lymph nodes” value in data set [4] (left hemicolectomies) was 3/20. Further, in data set [4] (range 1–8), the “mean number of retrieved extraregional fluorescent lymph nodes” value was found to be 4. The “patients with fluorescent extraregional lymph nodes” value in data set [4] (right hemicolectomies) was 10/31. Also, the “cases in which ICG confirmed the adrenal vein” value with adrenal vein (laparoscopic right adrenal resection) is recorded as 2/3. Moreover, the “cases in which ICG helped identify the vessel, after the dissection” value in the data set on adrenal vein (left laparoscopic adrenalectomy) is recorded as 100%.

Consider `NC[C@H](O)c1ccc(O)c(O)c1` [norepinephrine], for which the “local capillary lactate (LCL)” value in data set [5] (first assessment) is 0.82 mmol/L; in data set [5] (fourth assessment) it was 0.62 mmol/L; in data set [5] (second assessment), 0.64 mmol/L; in data set [5] (third assessment), 0.60 mmol/L.

Consider `CCCN1CCCC[C@H]1C(=O)Nc1c(C)cccc1C` [ropivacaine], for which the adverse events entry in data set [6] is recorded as “no adverse events”.
